Reference: ChEMBL document CHEMBL4184148 (Bioorg Med Chem Lett, 2017)

Tests used:
[1] = target: Serine/threonine-protein kinase Sgk1 (Homo sapiens) (UniProt O00141); assay: Binding affinity to wild-type human partial length SGK (I60 to L431 residues) expressed in HEK293 cells at 1 uM by Kinomescan method relative to control; assay type: cell-based
[2] = target: Dual specificity protein kinase CLK4 (Homo sapiens) (UniProt Q9HAZ1); assay: Binding affinity to wild-type human partial length CLK4 (R135 to K481 residues) expressed in Escherichia coli BL21 at 1 uM by Kinomescan method relative to control
[3] = target: Mitogen-activated protein kinase kinase kinase 4 (Homo sapiens) (UniProt Q9Y6R4); assay: Binding affinity to wild-type human partial length MAP3K4 (G1319 to E1608 residues) expressed in Escherichia coli BL21 at 1 uM by Kinomescan method relative to control
[4] = target: Mast/stem cell growth factor receptor Kit (Homo sapiens) (UniProt P10721); assay: Binding affinity to wild-type human partial length KIT (I571 to D952 residues) expressed in Escherichia coli BL21 at 1 uM by Kinomescan method relative to control
[5] = target: Tyrosine-protein kinase BTK (Homo sapiens) (UniProt Q06187); assay: Binding affinity to wild-type human full length BTK (M1 to S659 residues) expressed in HEK293 cells at 1 uM by Kinomescan method relative to control; assay type: cell-based
[6] = target: Serine/threonine-protein kinase MRCK beta (Homo sapiens) (UniProt Q9Y5S2); assay: Binding affinity to wild-type human partial length MRCKB (L56 to S417 residues) expressed in Escherichia coli BL21 at 1 uM by Kinomescan method relative to control
[7] = target: SNF-related serine/threonine-protein kinase (Homo sapiens) (UniProt Q9NRH2); assay: Binding affinity to wild-type human partial length SNRK (M1 to E339 residues) expressed in HEK293 cells at 1 uM by Kinomescan method relative to control; assay type: cell-based
[8] = target: Phosphatidylinositol 3-kinase catalytic subunit type 3 (Homo sapiens) (UniProt Q8NEB9); assay: Binding affinity to wild-type human partial length VPS34 (S282 to H879 residues) expressed in HEK293 cells at 1 uM by Kinomescan method relative to control; assay type: cell-based
[9] = target: Serine/threonine-protein kinase OSR1 (Homo sapiens) (UniProt O95747); assay: Binding affinity to wild-type human full length OSR1 (M1 to S527 residues) expressed in HEK293 cells at 1 uM by Kinomescan method relative to control; assay type: cell-based
Procedure, shortened: (§1)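 Kinome-wide competition binding panel run by an outside provider, with each compound tested at a single concentration. Activity is read against the kinase panel.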

[10] = target: Serine/threonine-protein kinase 16 (Homo sapiens) (UniProt O75716); assay: Binding affinity to wild-type human partial length STK16 (G11 to I305 residues) expressed in Escherichia coli BL21 at 1 uM by Kinomescan method relative to control
Chain of Serine/threonine-protein kinase 16 (Homo sapiens) (O75716 whole entry, the tested form may be a part): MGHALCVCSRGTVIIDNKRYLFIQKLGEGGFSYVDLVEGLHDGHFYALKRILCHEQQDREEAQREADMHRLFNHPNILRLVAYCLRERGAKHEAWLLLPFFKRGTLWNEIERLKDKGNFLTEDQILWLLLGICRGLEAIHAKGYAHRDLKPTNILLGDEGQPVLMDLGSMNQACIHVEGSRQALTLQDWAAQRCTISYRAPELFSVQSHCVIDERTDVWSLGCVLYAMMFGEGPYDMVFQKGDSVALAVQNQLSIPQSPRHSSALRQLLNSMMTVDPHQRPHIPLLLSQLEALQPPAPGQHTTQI

[11] = target: Mitogen-activated protein kinase kinase kinase 13 (Homo sapiens) (UniProt O43283); assay: Binding affinity to wild-type human full length LZK (M1 to W966 residues) expressed in HEK293 cells at 1 uM by Kinomescan method relative to control; assay type: cell-based
Procedure, shortened: (§2)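 Run as one kinome-wide competition binding panel with each compound at a single fixed concentration. Results were plotted as a kinome-wide selectivity map.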

[12] = target: Focal adhesion kinase 1 (Homo sapiens) (UniProt Q05397); assay: Binding affinity to wild-type human partial length FAK (D402 to R696 residues) expressed in Escherichia coli BL21 at 1 uM by Kinomescan method relative to control
[13] = target: NUAK family SNF1-like kinase 2 (Homo sapiens) (UniProt Q9H093); assay: Binding affinity to wild-type human partial length SNARK (P22 to A333 residues) expressed in HEK293 cells at 1 uM by Kinomescan method relative to control; assay type: cell-based
Chain of NUAK family SNF1-like kinase 2 (Homo sapiens) (Q9H093 whole entry, the tested form may be a part): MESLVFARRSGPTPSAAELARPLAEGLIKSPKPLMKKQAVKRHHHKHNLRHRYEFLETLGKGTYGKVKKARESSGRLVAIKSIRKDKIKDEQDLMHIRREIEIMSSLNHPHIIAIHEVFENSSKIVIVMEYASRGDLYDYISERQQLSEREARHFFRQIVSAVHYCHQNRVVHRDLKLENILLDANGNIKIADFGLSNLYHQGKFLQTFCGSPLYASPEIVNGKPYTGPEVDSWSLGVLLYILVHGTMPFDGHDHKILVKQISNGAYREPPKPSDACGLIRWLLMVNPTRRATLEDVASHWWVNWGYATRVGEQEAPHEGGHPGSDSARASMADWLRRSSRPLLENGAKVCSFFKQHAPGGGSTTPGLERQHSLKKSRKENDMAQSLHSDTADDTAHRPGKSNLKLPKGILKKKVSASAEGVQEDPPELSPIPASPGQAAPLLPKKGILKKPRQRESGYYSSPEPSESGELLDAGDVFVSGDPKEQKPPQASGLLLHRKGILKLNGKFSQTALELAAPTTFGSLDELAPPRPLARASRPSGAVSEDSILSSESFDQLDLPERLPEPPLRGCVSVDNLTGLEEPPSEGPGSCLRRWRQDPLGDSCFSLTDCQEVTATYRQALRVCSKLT

[14] = system: Fibroblast growth factor receptor 3 (Homo sapiens), P22607 [G697C]; assay: Binding affinity to human partial length FGFR3 G697C mutant (R442 to S771 residues) expressed in Escherichia coli BL21 at 1 uM by Kinomescan method relative to control
[15] = target: Mitogen-activated protein kinase 13 (Homo sapiens) (UniProt O15264); assay: Binding affinity to wild-type human full length p38-delta (M1 to L365 residues) expressed in Escherichia coli BL21 at 1 uM by Kinomescan method relative to control; procedure, shortened: as §1
[16] = target: Serine/threonine-protein kinase haspin (Homo sapiens) (UniProt Q8TF76); assay: Binding affinity to wild-type human partial length HASPIN (I452 to K798 residues) expressed in HEK293 cells at 1 uM by Kinomescan method relative to control; assay type: cell-based
[17] = target: Mitogen-activated protein kinase 1 (Homo sapiens) (UniProt P28482); assay: Binding affinity to wild-type human full length ERK2 (M1 to S360 residues) expressed in Escherichia coli BL21 at 1 uM by Kinomescan method relative to control; procedure, shortened: as §2
Chain of Mitogen-activated protein kinase 1 (Homo sapiens) (P28482 whole entry, the tested form may be a part): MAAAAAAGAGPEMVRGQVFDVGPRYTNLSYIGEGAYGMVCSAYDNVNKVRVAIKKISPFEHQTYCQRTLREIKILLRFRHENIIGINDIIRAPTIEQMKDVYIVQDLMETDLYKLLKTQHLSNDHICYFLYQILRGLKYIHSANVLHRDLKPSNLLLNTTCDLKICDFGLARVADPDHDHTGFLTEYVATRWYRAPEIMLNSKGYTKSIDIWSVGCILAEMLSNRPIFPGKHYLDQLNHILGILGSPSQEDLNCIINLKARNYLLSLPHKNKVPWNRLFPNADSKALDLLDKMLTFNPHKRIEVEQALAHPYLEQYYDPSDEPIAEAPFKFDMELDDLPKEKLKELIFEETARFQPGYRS

[18] = target: Mitogen-activated protein kinase kinase kinase 1 (Homo sapiens) (UniProt Q13233); assay: Binding affinity to wild-type human partial length MAP3K1 (L1202 to W1512 residues) expressed in HEK293 cells at 1 uM by Kinomescan method relative to control; assay type: cell-based
Chain of Mitogen-activated protein kinase kinase kinase 1 (Homo sapiens) (Q13233 whole entry, the tested form may be a part): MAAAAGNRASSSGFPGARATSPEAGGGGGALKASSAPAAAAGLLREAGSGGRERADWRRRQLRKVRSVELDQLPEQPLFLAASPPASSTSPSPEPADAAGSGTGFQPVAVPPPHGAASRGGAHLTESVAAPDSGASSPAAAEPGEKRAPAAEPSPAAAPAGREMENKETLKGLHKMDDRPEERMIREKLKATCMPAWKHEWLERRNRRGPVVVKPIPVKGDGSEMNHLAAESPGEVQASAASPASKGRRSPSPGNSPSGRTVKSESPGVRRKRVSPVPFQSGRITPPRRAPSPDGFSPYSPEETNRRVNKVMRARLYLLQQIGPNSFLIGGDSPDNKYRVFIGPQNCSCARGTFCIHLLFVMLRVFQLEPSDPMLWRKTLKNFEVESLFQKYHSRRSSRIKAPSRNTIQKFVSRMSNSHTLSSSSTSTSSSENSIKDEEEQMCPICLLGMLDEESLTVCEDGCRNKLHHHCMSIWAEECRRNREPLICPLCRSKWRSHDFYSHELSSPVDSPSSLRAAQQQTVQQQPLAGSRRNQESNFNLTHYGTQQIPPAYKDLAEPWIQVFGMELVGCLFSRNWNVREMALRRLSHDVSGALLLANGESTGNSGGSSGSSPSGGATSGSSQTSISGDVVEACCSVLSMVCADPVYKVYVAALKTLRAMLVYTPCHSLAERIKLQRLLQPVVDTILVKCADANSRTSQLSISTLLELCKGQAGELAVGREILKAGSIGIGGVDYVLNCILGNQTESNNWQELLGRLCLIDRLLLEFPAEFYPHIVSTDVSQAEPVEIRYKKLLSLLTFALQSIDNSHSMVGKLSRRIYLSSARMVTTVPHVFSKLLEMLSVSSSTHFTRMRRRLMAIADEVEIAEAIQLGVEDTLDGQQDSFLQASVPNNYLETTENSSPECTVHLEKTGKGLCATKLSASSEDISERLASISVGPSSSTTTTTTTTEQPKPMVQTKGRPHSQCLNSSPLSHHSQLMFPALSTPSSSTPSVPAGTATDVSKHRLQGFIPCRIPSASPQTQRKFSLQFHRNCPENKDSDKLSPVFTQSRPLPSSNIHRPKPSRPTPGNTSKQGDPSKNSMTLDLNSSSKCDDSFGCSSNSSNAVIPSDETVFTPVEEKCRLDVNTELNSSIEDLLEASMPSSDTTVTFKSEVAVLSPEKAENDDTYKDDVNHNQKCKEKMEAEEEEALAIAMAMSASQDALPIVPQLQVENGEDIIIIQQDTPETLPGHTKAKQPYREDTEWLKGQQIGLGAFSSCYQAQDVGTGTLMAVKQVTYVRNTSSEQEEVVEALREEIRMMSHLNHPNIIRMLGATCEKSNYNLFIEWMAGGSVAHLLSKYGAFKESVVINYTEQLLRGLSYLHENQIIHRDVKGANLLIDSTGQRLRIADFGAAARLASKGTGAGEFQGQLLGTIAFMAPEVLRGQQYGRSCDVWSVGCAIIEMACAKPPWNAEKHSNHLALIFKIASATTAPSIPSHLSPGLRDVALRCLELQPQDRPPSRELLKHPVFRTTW

[19] = target: Phosphatidylinositol 4-phosphate 5-kinase type-1 gamma (Homo sapiens) (UniProt O60331); assay: Binding affinity to wild-type human partial length PIP5K1C (M1 to T668 residues) expressed in HEK293 cells at 1 uM by Kinomescan method relative to control; assay type: cell-based
[20] = target: LIM domain kinase 2 (Homo sapiens) (UniProt P53671); assay: Binding affinity to wild-type human full length LIMK2 (M1 to P638 residues) expressed in Escherichia coli BL21 at 1 uM by Kinomescan method relative to control; procedure, shortened: as §2
[21] = target: Dual specificity tyrosine-phosphorylation-regulated kinase 2 (Homo sapiens) (UniProt Q92630); assay: Binding affinity to wild-type human full length DYRK2 (M1 to S528 residues) expressed in HEK293 cells at 1 uM by Kinomescan method relative to control; assay type: cell-based; procedure, shortened: as §2
Chain of Dual specificity tyrosine-phosphorylation-regulated kinase 2 (Homo sapiens) (Q92630 whole entry, the tested form may be a part): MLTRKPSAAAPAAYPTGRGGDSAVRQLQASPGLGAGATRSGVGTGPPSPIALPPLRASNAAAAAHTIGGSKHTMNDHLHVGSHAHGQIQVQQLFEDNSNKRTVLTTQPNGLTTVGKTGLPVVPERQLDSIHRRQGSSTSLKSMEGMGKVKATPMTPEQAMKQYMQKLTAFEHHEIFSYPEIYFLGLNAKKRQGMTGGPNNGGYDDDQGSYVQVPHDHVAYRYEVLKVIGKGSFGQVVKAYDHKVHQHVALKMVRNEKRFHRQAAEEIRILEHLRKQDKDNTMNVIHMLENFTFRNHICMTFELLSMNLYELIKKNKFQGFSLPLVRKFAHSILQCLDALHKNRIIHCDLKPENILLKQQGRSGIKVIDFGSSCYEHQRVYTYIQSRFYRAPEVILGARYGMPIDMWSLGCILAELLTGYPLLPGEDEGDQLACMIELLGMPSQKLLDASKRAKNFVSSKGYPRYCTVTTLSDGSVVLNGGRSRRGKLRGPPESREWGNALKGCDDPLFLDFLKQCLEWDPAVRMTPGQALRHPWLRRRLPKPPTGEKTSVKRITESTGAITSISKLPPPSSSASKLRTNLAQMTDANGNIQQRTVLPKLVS

[22] = target: Serine/threonine-protein kinase MAK (Homo sapiens) (UniProt P20794); assay: Binding affinity to wild-type human partial length MAK (M1 to P314 residues) expressed in Escherichia coli BL21 at 1 uM by Kinomescan method relative to control
Chain of Serine/threonine-protein kinase MAK (Homo sapiens) (P20794 whole entry, the tested form may be a part): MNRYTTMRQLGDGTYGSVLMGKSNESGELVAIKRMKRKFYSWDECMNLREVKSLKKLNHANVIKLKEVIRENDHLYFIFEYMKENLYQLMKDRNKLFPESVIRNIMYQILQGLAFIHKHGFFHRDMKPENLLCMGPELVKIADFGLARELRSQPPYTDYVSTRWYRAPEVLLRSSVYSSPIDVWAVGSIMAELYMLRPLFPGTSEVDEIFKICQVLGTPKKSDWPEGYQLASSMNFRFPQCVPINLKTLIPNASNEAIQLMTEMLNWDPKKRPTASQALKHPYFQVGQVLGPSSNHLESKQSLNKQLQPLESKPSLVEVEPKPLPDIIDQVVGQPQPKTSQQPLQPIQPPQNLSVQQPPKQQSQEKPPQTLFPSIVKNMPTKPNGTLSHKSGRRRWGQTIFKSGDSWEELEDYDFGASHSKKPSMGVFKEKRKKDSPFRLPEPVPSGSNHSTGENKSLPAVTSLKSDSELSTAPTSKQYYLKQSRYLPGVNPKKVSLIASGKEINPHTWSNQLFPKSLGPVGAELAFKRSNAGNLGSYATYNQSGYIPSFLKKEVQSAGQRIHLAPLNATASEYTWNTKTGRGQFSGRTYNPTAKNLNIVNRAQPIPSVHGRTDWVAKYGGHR

[23] = target: Dual specificity mitogen-activated protein kinase kinase 3 (Homo sapiens) (UniProt P46734); assay: Binding affinity to wild-type human full length MEK3 (M1 to S318 residues) expressed in HEK293 cells at 1 uM by Kinomescan method relative to control; assay type: cell-based; procedure, shortened: as §2
[24] = target: Microtubule-associated serine/threonine-protein kinase 1 (Homo sapiens) (UniProt Q9Y2H9); assay: Binding affinity to wild-type human partial length MAST1 (S346 to V730 residues) expressed in HEK293 cells at 1 uM by Kinomescan method relative to control; assay type: cell-based
[25] = target: Ephrin type-A receptor 3 (Homo sapiens) (UniProt P29320); assay: Binding affinity to wild-type human partial length EPHA3 (D604 to K889 residues) expressed in Escherichia coli BL21 at 1 uM by Kinomescan method relative to control
Chain of Ephrin type-A receptor 3 (Homo sapiens) (P29320 whole entry, the tested form may be a part): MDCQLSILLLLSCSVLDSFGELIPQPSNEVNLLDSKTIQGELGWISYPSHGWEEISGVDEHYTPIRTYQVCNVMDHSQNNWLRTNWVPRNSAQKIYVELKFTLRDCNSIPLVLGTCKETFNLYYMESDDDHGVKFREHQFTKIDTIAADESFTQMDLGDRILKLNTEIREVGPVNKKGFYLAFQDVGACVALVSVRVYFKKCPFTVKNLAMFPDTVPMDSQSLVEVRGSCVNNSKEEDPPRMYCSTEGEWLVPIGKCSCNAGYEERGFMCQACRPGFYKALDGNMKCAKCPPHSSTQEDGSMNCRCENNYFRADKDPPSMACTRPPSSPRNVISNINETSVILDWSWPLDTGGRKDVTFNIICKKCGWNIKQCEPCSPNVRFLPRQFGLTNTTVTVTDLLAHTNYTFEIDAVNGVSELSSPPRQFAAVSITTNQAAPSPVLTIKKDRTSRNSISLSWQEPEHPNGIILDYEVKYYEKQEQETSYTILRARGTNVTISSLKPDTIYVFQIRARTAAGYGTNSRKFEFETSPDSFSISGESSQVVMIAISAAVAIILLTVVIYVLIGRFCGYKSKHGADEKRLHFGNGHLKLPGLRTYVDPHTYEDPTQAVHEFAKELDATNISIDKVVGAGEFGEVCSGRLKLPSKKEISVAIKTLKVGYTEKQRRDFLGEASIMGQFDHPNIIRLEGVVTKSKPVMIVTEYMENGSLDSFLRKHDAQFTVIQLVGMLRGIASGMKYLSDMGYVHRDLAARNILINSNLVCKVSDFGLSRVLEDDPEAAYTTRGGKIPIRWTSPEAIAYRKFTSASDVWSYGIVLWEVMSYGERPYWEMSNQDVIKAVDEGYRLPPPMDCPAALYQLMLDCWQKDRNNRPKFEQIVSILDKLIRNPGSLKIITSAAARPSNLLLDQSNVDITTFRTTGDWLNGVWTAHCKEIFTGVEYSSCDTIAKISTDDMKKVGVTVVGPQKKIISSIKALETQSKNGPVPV

| SMILES | Activity [1] [%] | Activity [2] [%] | Activity [3] [%] | Activity [4] [%] | Activity [5] [%] | Activity [6] [%] | Activity [7] [%] | Activity [8] [%] | Activity [9] [%] | Activity [10] [%] | Activity [11] [%] | Activity [12] [%] | Activity [13] [%] | Activity [14] [%] | Activity [15] [%] | Activity [16] [%] | Activity [17] [%] | Activity [18] [%] | Activity [19] [%] | Activity [20] [%] | other results |
| --- | --- | --- | --- | --- | --- | --- | --- | --- | --- | --- | --- | --- | --- | --- | --- | --- | --- | --- | --- | --- | --- |
| CCC(=O)Nc1ccc(C(=O)Nc2ccc(Nc3ncc4c(n3)N(C)c3ccc(C)cc3C(=O)N4C)cc2)cc1 | 79 | 100 | 100 | 84 | 100 | 98 | 75 | 100 | 90 | 77 | 82 | 99 | 65 | 95 | 97 | 100 | 87 | 76 | 88 | 89 | Activity [21]: 100%; Activity [22]: 100%; Activity [23]: 65%; Activity [24]: 80%; Activity [25]: 99% |
| C=CC(=O)Nc1ccc(C(=O)Nc2ccc(Nc3ncc4c(n3)N(C)c3ccc(C)cc3C(=O)N4C)cc2)cc1 | 100 | 100 | 100 | 98 | 94 | 96 | 100 | 99 | 99 | 77 | 87 | 92 | 93 | 93 | 84 | 100 | 99 | 83 | 98 | 100 | Activity [21]: 92%; Activity [22]: 78%; Activity [23]: 92%; Activity [24]: 90%; Activity [25]: 100% |
